The subject of assay [1] is Candida albicans. In words: Antifungal activity against Candida albicans ATCC SC5314 assessed as fungal growth inhibition by CLSI protocol based method. The format is functional.
The test system of assay [2] is Candida albicans. The assay can be described thus: Antifungal activity against Candida albicans CPCC400616 assessed as fungal growth inhibition by CLSI protocol based method. The format is functional.
The next assay deals with Candida tropicalis. The assay can be described thus: Antifungal activity against Candida tropicalis CGMCC 2.3739 assessed as fungal growth inhibition by CLSI protocol based method. Format: functional.
For a further assay, the system named is Cryptococcus neoformans. In words: Antifungal activity against Cryptococcus neoformans CGMCC2.3161 assessed as fungal growth inhibition by CLSI protocol based method. Format: functional.
The subject of another assay is Candida parapsilosis. The assay can be described thus: Antifungal activity against Candida parapsilosis GIM2.190 assessed as fungal growth inhibition by CLSI protocol based method. Format: functional. The following applies: Lodderomyces parapsilosis.
In a further assay the test system is Nakaseomyces glabratus. The assay can be described thus: Antifungal activity against Candida glabrata assessed as fungal growth inhibition by CLSI protocol based method. Format: functional.
The subject of another assay is Pichia kudriavzevii. The assay can be described thus: Antifungal activity against Candida krusei GIM2.1 assessed as fungal growth inhibition by CLSI protocol based method. The format is functional.
Assay [3] deals with Candida albicans. In words: Antifungal activity against fluconazole-resistant Candida albicans 901 assessed as fungal growth inhibition by CLSI protocol based method.
Assay [4] deals with Candida albicans. The assay can be described thus: Antifungal activity against fluconazole-resistant Candida albicans 904 assessed as fungal growth inhibition by CLSI protocol based method.
The subject of assay [5] is Candida albicans. In words: Antifungal activity against fluconazole-resistant Candida albicans 632 assessed as fungal growth inhibition by CLSI protocol based method.
In assay [6] the test system is Candida albicans. In words: Antifungal activity against fluconazole-resistant Candida albicans 100 assessed as fungal growth inhibition by CLSI protocol based method.
Assay [7] concerns Candida albicans. In words: Antifungal activity against fluconazole-resistant Candida albicans 103 assessed as fungal growth inhibition by CLSI protocol based method.
Assay [8] deals with Candida albicans. The assay can be described thus: Antifungal activity against fluconazole-resistant Candida albicans 311 assessed as fungal growth inhibition by CLSI protocol based method.
Assay [9] deals with Candida albicans. The assay can be described thus: Fungicidal activity against Candida albicans ATCC SC5314 assessed as inhibition of visible fungal growth measured after 48 hrs. Format: functional.
The test system of assay [10] is Candida albicans. In words: Anti-biofilm activity in Candida albicans CPCC400616 assessed as inhibition of biofilm formation incubated for 24 hrs by XTT assay. Format: functional. The method, boiled down:
(§1)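 C. albicans CPCC400616 suspension placed in wells at 37 °C. Non-adherent cells and medium were removed at 3, 6, 18 or 24 h and wells washed with PBS. Compounds were added at a range of concentrations in fresh RPMI 1640 and incubated a further 24 h at 37 °C. Biofilm metabolic activity was read by XTT reduction.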

Assay [11] has as its system Candida albicans. The assay can be described thus: Anti-biofilm activity in Candida albicans CPCC400616 assessed as inhibition of biofilm formation incubated for 18 hrs by XTT assay. The format is functional. The method, boiled down:
as §1

The test system of assay [12] is Candida albicans. The assay can be described thus: Anti-biofilm activity in Candida albicans CPCC400616 assessed as inhibition of biofilm formation incubated for 6 hrs by XTT assay. The format is functional. The essentials:
as §1

The subject of assay [13] is Candida albicans. In words: Anti-biofilm activity in Candida albicans CPCC400616 assessed as inhibition of biofilm formation incubated for 3 hrs by XTT assay. The format is functional. The essentials: as §1
The test system of another assay is THLE-2. The assay can be described thus: Cytotoxicity against human THLE-2 cells assessed as reduction in cell viability measured after 96 hrs by MTT assay. The following applies: THLE-2, 96 h. The format is ADME, cell-based.
The subject of another assay is A549. In words: Cytotoxicity against human A549 cells assessed as reduction in cell viability measured after 96 hrs by MTT assay. The format is ADME, cell-based. The following applies: A549, 96 h.
A further assay deals with MCF7. In words: Cytotoxicity against human MCF7 cells assessed as reduction in cell viability measured after 96 hrs by MTT assay. The format is ADME, cell-based. Particulars: MCF7, 96 h.

≈ marks a conversion by molar mass, not a printed value.

On to `COc1ccc(-c2ccc(C(=O)NC(Cn3ccnc3)C(=O)c3ccccc3)s2)cc1` (configuration not stated), for which the minimum inhibitory concentration (MIC) in the assay with Candida albicans [1] was 0.125 µg/mL (≈ 0.29 µM); with Candida albicans [2], 1 µg/mL (≈ 2.32 µM); in the assay with Candida tropicalis, 2 µg/mL (≈ 4.63 µM); in the assay on Cryptococcus neoformans, above 64 µg/mL; with Candida parapsilosis, above 64 µg/mL; in the assay on Nakaseomyces glabratus, above 64 µg/mL. Further, the MIC in the assay with Pichia kudriavzevii was above 64 µg/mL; with Candida albicans [3] it was 2 µg/mL (≈ 4.63 µM); with Candida albicans [4], 4 µg/mL (≈ 9.27 µM); in the assay on Candida albicans [5], 8 µg/mL (≈ 18.5 µM); with Candida albicans [6], 2 µg/mL (≈ 4.63 µM); in the assay on Candida albicans [7] it was 4 µg/mL (≈ 9.27 µM). Besides, the minimal inhibitory concentration (MIC) in the assay on Candida albicans [8] was 4 µg/mL (≈ 9.27 µM).
With `O=C(NC(Cn1ccnc1)C(=O)c1ccc(F)cc1)c1ccc(-c2ccc(Cl)cc2)s1` (configuration not stated), the MIC was 0.06 µg/mL (≈ 0.132 µM) in the assay with Candida albicans [1]; 0.25 µg/mL (≈ 0.551 µM) in the assay with Candida albicans [2]; 2 µg/mL (≈ 4.41 µM) in the assay with Candida tropicalis; above 64 µg/mL in the assay on Cryptococcus neoformans; above 64 µg/mL in the assay with Candida parapsilosis; 1 µg/mL (≈ 2.2 µM) in the assay on Nakaseomyces glabratus. Also, the MIC in the assay on Pichia kudriavzevii is above 64 µg/mL; in the assay with Candida albicans [3] it was 8 µg/mL (≈ 17.6 µM); with Candida albicans [4] it was 16 µg/mL (≈ 35.2 µM); in the assay with Candida albicans [5], 4 µg/mL (≈ 8.81 µM); in the assay on Candida albicans [6] it was 4 µg/mL (≈ 8.81 µM); with Candida albicans [7], 8 µg/mL (≈ 17.6 µM). For the same molecule, in the assay on Candida albicans [8], the minimum inhibitory concentration (MIC) was 4 µg/mL (≈ 8.81 µM).
As for `COc1ccc(C(=O)C(Cn2ccnc2)NC(=O)c2ccc(-c3ccc(Cl)cc3)s2)cc1` (configuration not stated), the minimal inhibitory concentration (MIC) is below 0.03 µg/mL in the assay on Candida albicans [1]; 0.125 µg/mL (≈ 0.268 µM) in the assay with Candida albicans [2]; 0.06 µg/mL (≈ 0.129 µM) in the assay on Candida tropicalis; above 64 µg/mL with Cryptococcus neoformans; above 64 µg/mL with Candida parapsilosis; 4 µg/mL (≈ 8.58 µM) in the assay with Nakaseomyces glabratus. Besides, the MIC was found to be 8 µg/mL (≈ 17.2 µM) in the assay on Pichia kudriavzevii; 8 µg/mL (≈ 17.2 µM) in the assay with Candida albicans [3]; 16 µg/mL (≈ 34.3 µM) in the assay on Candida albicans [4]; 8 µg/mL (≈ 17.2 µM) in the assay with Candida albicans [5]; 4 µg/mL (≈ 8.58 µM) in the assay on Candida albicans [6]; 8 µg/mL (≈ 17.2 µM) in the assay with Candida albicans [7]. Further, in the assay on Candida albicans [8], the MIC is 4 µg/mL (≈ 8.58 µM).
`O=C(NC(Cn1ccnc1)C(=O)c1ccccc1F)c1ccc(-c2ccc(Cl)cc2)s1` (configuration not stated): the MIC with Candida albicans [1] is 0.06 µg/mL (≈ 0.132 µM); in the assay on Candida albicans [2], 0.06 µg/mL (≈ 0.132 µM); in the assay with Candida tropicalis, above 64 µg/mL; in the assay with Cryptococcus neoformans, 2 µg/mL (≈ 4.41 µM); with Candida parapsilosis, above 64 µg/mL; in the assay on Nakaseomyces glabratus, above 64 µg/mL. Besides, the MIC with Pichia kudriavzevii is 1 µg/mL (≈ 2.2 µM); in the assay with Candida albicans [3], 2 µg/mL (≈ 4.41 µM); with Candida albicans [4] it was above 64 µg/mL; with Candida albicans [5] it was above 64 µg/mL; in the assay on Candida albicans [6], above 64 µg/mL; in the assay with Candida albicans [7], 4 µg/mL (≈ 8.81 µM). The MIC in the assay with Candida albicans [8] worked out at 8 µg/mL (≈ 17.6 µM).
Regarding `C[C@@H](c1ncncc1F)[C@](O)(Cn1cncn1)c1ccc(F)cc1F` [VORICONAZOLE], the minimum fungicidal concentration (MFC) with Candida albicans [9] turned out to be 8 µg/mL (≈ 22.9 µM). Also, the MBIC50 in the assay on Candida albicans [10] was above 64 µg/mL; with Candida albicans [11] it was above 64 µg/mL; in the assay with Candida albicans [12] it was 32 µg/mL; in the assay with Candida albicans [13] it was 16 µg/mL. For the same molecule, the minimal inhibitory concentration (MIC) in the assay with Candida albicans [1] was determined as 0.06 µg/mL (≈ 0.172 µM); in the assay with Candida albicans [2], 0.125 µg/mL (≈ 0.358 µM); in the assay with Candida tropicalis, 0.06 µg/mL (≈ 0.172 µM); in the assay with Cryptococcus neoformans it was 0.06 µg/mL (≈ 0.172 µM); in the assay with Candida parapsilosis, 0.06 µg/mL (≈ 0.172 µM); in the assay on Nakaseomyces glabratus, 0.125 µg/mL (≈ 0.358 µM). In addition, the MIC in the assay on Pichia kudriavzevii was found to be 0.125 µg/mL (≈ 0.358 µM). In addition, the 50% inhibitory concentration (IC50) in the assay on THLE-2, in the assay with A549 and with MCF7 was above 30 µM in each case.
In the case of `O=C(NC(Cn1ccnc1)C(=O)c1ccccc1)c1ccc(-c2ccc(Cl)cc2)s1` (configuration not stated), the minimal inhibitory concentration (MIC) in the assay on Candida albicans [1] was 0.125 µg/mL (≈ 0.287 µM); in the assay on Candida albicans [2], 0.125 µg/mL (≈ 0.287 µM); with Candida tropicalis, 0.125 µg/mL (≈ 0.287 µM); in the assay on Cryptococcus neoformans, above 64 µg/mL; in the assay with Candida parapsilosis, 0.25 µg/mL (≈ 0.573 µM); with Nakaseomyces glabratus, 1 µg/mL (≈ 2.29 µM). The minimum inhibitory concentration (MIC) with Pichia kudriavzevii is 4 µg/mL (≈ 9.18 µM); in the assay with Candida albicans [3] it was 4 µg/mL (≈ 9.18 µM); in the assay on Candida albicans [4] it was 4 µg/mL (≈ 9.18 µM); with Candida albicans [5], 4 µg/mL (≈ 9.18 µM); in the assay with Candida albicans [6], 2 µg/mL (≈ 4.59 µM); in the assay on Candida albicans [7] it was 4 µg/mL (≈ 9.18 µM). In the assay with Candida albicans [8], the minimum inhibitory concentration (MIC) is 2 µg/mL (≈ 4.59 µM).
Consider `O=C(NC(Cn1ccnc1)C(=O)c1ccccc1)c1ccc(-c2ccccc2)s1` (configuration not stated), for which the minimum inhibitory concentration (MIC) worked out at 0.5 µg/mL (≈ 1.25 µM) in the assay on Candida albicans [1]; 0.5 µg/mL (≈ 1.25 µM) in the assay on Candida albicans [2]; 1 µg/mL (≈ 2.49 µM) in the assay on Candida tropicalis; 8 µg/mL (≈ 19.9 µM) in the assay with Cryptococcus neoformans; 0.5 µg/mL (≈ 1.25 µM) in the assay with Candida parapsilosis; 2 µg/mL (≈ 4.98 µM) in the assay on Nakaseomyces glabratus. For the same molecule, the MIC turned out to be 32 µg/mL (≈ 79.7 µM) in the assay with Pichia kudriavzevii; 4 µg/mL (≈ 9.96 µM) with Candida albicans [3]; 4 µg/mL (≈ 9.96 µM) in the assay with Candida albicans [4]; 8 µg/mL (≈ 19.9 µM) in the assay with Candida albicans [5]; 4 µg/mL (≈ 9.96 µM) in the assay on Candida albicans [6]; 4 µg/mL (≈ 9.96 µM) in the assay on Candida albicans [7]. For the same molecule, the MIC with Candida albicans [8] is 8 µg/mL (≈ 19.9 µM).
Regarding `O=C(NC(Cn1ccnc1)C(=O)c1ccccc1)c1ccc(-c2cccc(Cl)c2)s1` (configuration not stated), the MIC with Candida albicans [1] is 16 µg/mL (≈ 36.7 µM); with Candida albicans [2], 32 µg/mL (≈ 73.4 µM); in the assay on Candida tropicalis, 32 µg/mL (≈ 73.4 µM); in the assay on Cryptococcus neoformans, above 64 µg/mL; in the assay on Candida parapsilosis it was above 64 µg/mL; with Nakaseomyces glabratus, above 64 µg/mL. The minimum inhibitory concentration (MIC) in the assay with Pichia kudriavzevii was above 64 µg/mL.
`O=C(NC(Cn1ccnc1)C(=O)c1ccccc1)c1ccc(-c2ccccc2)o1` (configuration not stated): the MIC was 16 µg/mL (≈ 41.5 µM) in the assay on Candida albicans [1]; 16 µg/mL (≈ 41.5 µM) with Candida albicans [2]; above 64 µg/mL in the assay with Candida tropicalis; above 64 µg/mL in the assay with Cryptococcus neoformans; above 64 µg/mL with Candida parapsilosis; above 64 µg/mL in the assay on Nakaseomyces glabratus. Also, in the assay with Pichia kudriavzevii, the MIC was above 64 µg/mL.

For the origin of these results see ChEMBL document CHEMBL4828738, “Design, synthesis and evaluation of novel 5-phenylthiophene derivatives as potent fungicidal of Candida albicans and antifungal reagents of fluconazole-resistant fungi” (Eur J Med Chem, 2021).
